Source: ChEMBL document CHEMBL1938375, “Design, synthesis and biological evaluation of pyrazole derivatives as potential multi-kinase inhibitors in hepatocellular carcinoma” (Eur J Med Chem, 2012)
Calls of active or inactive are those of the source. No cut-off for these calls is given here.

What was measured:
[1] = target: RAC-alpha serine/threonine-protein kinase (Homo sapiens) (UniProt P31749); assay: Inhibition of AKT phosphorylation in human SNU449 cells at 100 uM after 48 hrs by Western blotting relative to beta-actin; type: cell-based; conditions: SNU-449
In short: (§1)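 Western blot for P-AKT in SNU449 cells treated at 25, 50 and 100 for 48 h and 72 h, with DMSO-treated cells as control. Bands were quantified as the P-AKT to β-actin ratio.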

[2] = target: RAC-alpha serine/threonine-protein kinase (Homo sapiens) (UniProt P31749); assay: Inhibition of AKT in human SNU449 cells assessed as phosphorylated GSK3-beta level at 50 uM after 48 hrs by Western blotting relative to beta-actin; type: cell-based; conditions: SNU-449
In short: (§2)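 Western blots in SNU449 cells treated at a single intermediate level for 48 and 72 h, with DMSO as control. Blots probed P-ERK1/2, P-GSK-3β (Ser-9) and P-RpS6. Band intensities were given as the ratio of phosphoprotein to β-actin.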

SNU-449 [3] = assay: Up-regulation of p21 expression in human SNU449 cells at 50 uM after 72 hrs by Western blotting relative to beta-actin; type: functional
In short: (§3)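 Western blots in SNU449 cells treated at a single intermediate level for 72 h, with DMSO as control. Blots probed cyclin D1, p21, p27 and p53. Band intensities were given as the ratio of protein to β-actin.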

SNU-449 [4] = assay: Cell cycle arrest in human SNU449 cells assessed as accumulation at G1 phase at 100 uM after 48 to 72 hrs using […]propidium iodide staining by flow cytometric analysis; type: functional, cell-based
SNU-449 [5] = assay: Cell cycle arrest in human SNU449 cells assessed as decrease in S phase at 100 uM after 48 to 72 hrs using […]propidium iodide staining by flow cytometric analysis
[6] = target: RAC-alpha serine/threonine-protein kinase (Homo sapiens) (UniProt P31749); assay: Inhibition of AKT in human SNU449 cells assessed as beta-catenin level at 50 uM after 48 hrs by Western blotting relative to beta-actin; conditions: SNU-449
SNU-449 [7] = assay: Cytotoxicity against human SNU449 cells after 72 hrs; type: functional, cell-based; conditions: SNU-449, 72 h
In short: (§4)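 Trypan blue exclusion counts on SNU449 cells grown in RPMI 1640 with 10% FBS and antibiotics. Compounds came from 10 mM DMSO stocks, diluted and tested at 50, 100 and 150 for 48 and 72 h in triplicate, with DMSO as control. Viable cells were counted in a Burker chamber. IC50 was derived from percentage viable cells relative to control.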

SNU-449 [8] = assay: Effect on p27 expression in human SNU449 cells at 50 uM after 72 hrs by Western blotting relative to beta-actin; type: functional; in short: as §3
[9] = target: RAC-alpha serine/threonine-protein kinase (Homo sapiens) (UniProt P31749); assay: Inhibition of AKT in human SNU449 cells assessed as phosphorylated ERK1/2 level at 50 uM after 48 hrs by Western blotting relative to beta-actin; type: cell-based; conditions: SNU-449; in short: as §2
SNU-449 [10] = assay: Cell cycle arrest in human SNU449 cells assessed as accumulation at G1 phase at 25 uM after 48 to 72 hrs using […]propidium iodide staining by flow cytometric analysis; type: functional, cell-based
[11] = target: RAC-alpha serine/threonine-protein kinase (Homo sapiens) (UniProt P31749); assay: Inhibition of AKT in human SNU449 cells assessed as phosphorylated […] level at 50 uM after 72 hrs by Western blotting relative to beta-actin; type: cell-based; conditions: SNU-449
[12] = target: RAC-alpha serine/threonine-protein kinase (Homo sapiens) (UniProt P31749); assay: Inhibition of AKT phosphorylation in human SNU449 cells at 25 uM after 48 hrs by Western blotting relative to beta-actin; type: cell-based; conditions: SNU-449; in short: as §1
[13] = target: RAC-alpha serine/threonine-protein kinase (Homo sapiens) (UniProt P31749); assay: Inhibition of AKT phosphorylation in human SNU449 cells at 50 uM after 72 hrs by Western blotting relative to beta-actin; type: cell-based; conditions: SNU-449; in short: as §1
SNU-449 [14] = assay: Up-regulation of p53 expression in human SNU449 cells at 50 uM after 72 hrs by Western blotting relative to beta-actin; type: functional; in short: as §3
[15] = target: RAC-alpha serine/threonine-protein kinase (Homo sapiens) (UniProt P31749); assay: Inhibition of AKT in human SNU449 cells assessed as phosphorylated MDM2 level at 50 uM after 72 hrs by Western blotting relative to beta-actin; conditions: SNU-449
SNU-449 [16] = assay: Cytotoxicity against human SNU449 cells at 50 uM after 48 hrs; type: functional, cell-based; in short: as §4
SNU-449 [17] = assay: Decrease of cyclin D1 level in human SNU449 cells at 50 uM after 72 hrs by Western blotting relative to beta-actin; type: functional; in short: as §3
[18] = target: RAC-alpha serine/threonine-protein kinase (Homo sapiens) (UniProt P31749); assay: Inhibition of AKT in human SNU449 cells assessed as phosphorylated RpS6 level at 50 uM after 48 hrs by Western blotting relative to beta-actin; type: cell-based; conditions: SNU-449; in short: as §2
[19] = target: RAC-alpha serine/threonine-protein kinase (Homo sapiens) (UniProt P31749); assay: Inhibition of AKT in human SNU449 cells assessed as phosphorylated ERK1/2 level at 50 uM after 72 hrs by Western blotting relative to beta-actin; type: cell-based; conditions: SNU-449; in short: as §2
SNU-449 [20] = assay: Cytotoxicity against human SNU449 cells at 50 uM after 72 hrs; type: functional, cell-based; in short: as §4
SNU-449 [21] = assay: Induction of apoptosis in human SNU449 cells at 50 to 100 uM after 72 hrs using annexin V/propidium iodide staining by flow cytometric analysis; type: functional, cell-based
In short: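 SNU449 cells were treated at two compound levels for 72 h, with DMSO as control. Apoptosis was detected by Annexin V/propidium iodide staining and flow cytometry, following the kit instructions. Values are averages ± SD.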

[22] = target: RAC-alpha serine/threonine-protein kinase (Homo sapiens) (UniProt P31749); assay: Inhibition of AKT phosphorylation in human SNU449 cells at 100 uM after 72 hrs by Western blotting relative to beta-actin; type: cell-based; conditions: SNU-449; in short: as §1
[23] = target: RAC-alpha serine/threonine-protein kinase (Homo sapiens) (UniProt P31749); assay: Inhibition of AKT in human SNU449 cells assessed as phosphorylated RpS6 level at 50 uM after 72 hrs by Western blotting relative to beta-actin; type: cell-based; conditions: SNU-449; in short: as §2
[24] = target: RAC-alpha serine/threonine-protein kinase (Homo sapiens) (UniProt P31749); assay: Inhibition of AKT phosphorylation in human SNU449 cells at 50 uM after 48 hrs by Western blotting relative to beta-actin; type: cell-based; conditions: SNU-449; in short: as §1
[25] = target: RAC-alpha serine/threonine-protein kinase (Homo sapiens) (UniProt P31749); assay: Inhibition of AKT in human SNU449 cells assessed as total MDM2 protein level at 50 uM after 72 hrs by Western blotting relative to beta-actin; conditions: SNU-449
[26] = target: RAC-alpha serine/threonine-protein kinase (Homo sapiens) (UniProt P31749); assay: Inhibition of AKT in human SNU449 cells assessed as phosphorylated GSK3-beta level at 50 uM after 72 hrs by Western blotting relative to beta-actin; type: cell-based; conditions: SNU-449; in short: as §2
SNU-449 [27] = assay: Cytotoxicity against human SNU449 cells after 48 hrs; type: functional, cell-based; conditions: SNU-449, 48 h; in short: as §4
[28] = target: RAC-alpha serine/threonine-protein kinase (Homo sapiens) (UniProt P31749); assay: Inhibition of AKT phosphorylation in human SNU449 cells at 25 uM after 72 hrs by Western blotting relative to beta-actin; type: cell-based; conditions: SNU-449; in short: as §1
SNU-449 [29] = assay: Cell cycle arrest in human SNU449 cells assessed as accumulation at G1 phase at 50 uM after 72 hrs using […]propidium iodide staining by flow cytometric analysis; type: functional, cell-based

Chain of RAC-alpha serine/threonine-protein kinase (Homo sapiens) (P31749 whole entry): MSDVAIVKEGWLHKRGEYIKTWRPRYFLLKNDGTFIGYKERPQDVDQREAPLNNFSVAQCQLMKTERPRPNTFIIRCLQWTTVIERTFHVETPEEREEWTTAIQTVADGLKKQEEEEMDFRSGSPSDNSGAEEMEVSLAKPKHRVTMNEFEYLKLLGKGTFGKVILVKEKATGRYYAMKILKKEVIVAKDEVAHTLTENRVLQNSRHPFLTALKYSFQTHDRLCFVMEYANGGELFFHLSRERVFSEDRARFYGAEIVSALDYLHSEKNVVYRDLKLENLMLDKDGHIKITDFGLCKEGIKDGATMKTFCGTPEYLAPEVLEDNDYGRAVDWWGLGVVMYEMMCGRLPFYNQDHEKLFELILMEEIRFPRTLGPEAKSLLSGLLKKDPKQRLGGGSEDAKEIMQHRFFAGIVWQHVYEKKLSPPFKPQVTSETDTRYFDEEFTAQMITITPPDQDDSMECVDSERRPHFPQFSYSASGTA

Row | SMILES | Ratio [1] | Ratio [2] | Ratio (SNU-449 [3]) | Activity (SNU-449 [4]) | Activity (SNU-449 [5]) | Ratio [6] | IC50 (SNU-449 [7]) | Ratio (SNU-449 [8]) | Ratio [9] | Ratio [11] | Ratio [12] | Ratio [13] | Ratio (SNU-449 [14]) | Ratio [15] | Activity (SNU-449 [16]) | Ratio (SNU-449 [17]) | Ratio [18] | Ratio [19] | Activity (SNU-449 [20]) | Activity (SNU-449 [21]) | other results
1 | Cc1cccc(-c2cc(C(=O)Nc3ccc(N)cc3)n(-c3ccc(N)cc3)n2)c1C | 0.07 | 0.18 | 4.6 | Active | Active | 0.57 | < 50 µM | 0.95 | 1.5 | 0.75 | 1.2 | 0.32 | 1.4 | 0.4 | Active | 0.39 | 0.5 | 1.1 | Active | Active | Activity (SNU-449 [10]): Active; Ratio [22]: 0.5; Ratio [23]: 0.29; Ratio [24]: 0.26; Ratio [25]: 1.3; Ratio [26]: 0.93; IC50 (SNU-449 [27]): < 100 µM; Ratio [28]: 2.2
2 | Cc1cccc(NC(=O)c2cc(C(=O)Nc3ccc(N)cc3)n(-c3ccc(N)cc3)n2)c1C | 0.39 | 0.48 | 4.6 | Active | Active | 0.41 | 50 µM | 1.2 | 2 | 0.46 | 1.1 | 0.53 | 1.3 | 0.65 | Active | 0.67 | 0.64 | 0.91 | Active | Active | Activity (SNU-449 [29]): Active; Ratio [22]: 0.64; Ratio [23]: 0.49; Ratio [24]: 0.58; Ratio [25]: 1.4; Ratio [26]: 0.6; IC50 (SNU-449 [27]): 150 µM; Ratio [28]: 1.9
